According to ChEMBL document CHEMBL3407436, “Design and development of novel Mycobacterium tuberculosis L-alanine dehydrogenase inhibitors” (Eur J Med Chem, 2015):
In brackets after ≈: the same amount, converted by molar mass.

What was measured:
[1] = Inhibition of Mycobacterium tuberculosis AlaDH using L-alanine as substrate after 20 mins by spectrophotometry
In short: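 125 mM glycine-KOH buffer pH 10.2, 1 mM NAD⁺, 50 mM L-alanine, enzyme at a level set by range finding; 20 min at 37°C. NADH formation from oxidative deamination monitored continuously at 340 nm. Compounds tested at 25 to 0.5 µM; background measured without enzyme. IC₅₀ by software analysis.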

[2] = tested on: Mycobacterium tuberculosis; assay: Antimycobacterial activity against Mycobacterium tuberculosis H37Rv ATCC 27294 after 28 days by agar dilution method; type: functional; conditions: H37Rv ATCC 27294, 672 h
In short: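 Two-fold serial dilutions incorporated into Middlebrook 7H11 agar with OADC, final 50 to 0.78 µg/mL. Inoculum from fresh 7H11 slants adjusted to 1 mg/mL wet weight in 0.05% Tween 80 saline, diluted 10^-2 (~10⁷ cfu/mL). 5 µL spotted per tube; 37 °C, read after 28 days. MIC = lowest concentration completely inhibiting growth; duplicates.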

[3] = tested on: Mycobacterium tuberculosis; assay: Antimycobacterial activity against dormant Mycobacterium tuberculosis H37Rv model assessed as log reduction at 10 ug/ml incubated for 7 days measured after 28 days in presence of nutrient deprived condition; type: functional
In short: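 H37Rv grown in 7H9/OADC, pelleted, washed twice and resuspended in PBS in sealed bottles, starved 6 weeks at 37°C. Treated at 10 µg/ml for 7 days. Suspensions diluted 10-fold to 10^-6 in 7H9/OADC and plated in triplicate; 37°C for 28 days without agitation. Wells with visible growth scored positive, MPN calculated statistically.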

[4] = tested on: Mycobacterium tuberculosis; assay: Binding affinity to Mycobacterium tuberculosis AlaDH assessed as protein-ligand stabilization by measuring shift in melting temperature by differential scanning fluorimetry
In short: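 Thermal shift assay on MTB L-AlaDH with Sypro Orange dye in a real-time PCR instrument. Samples equilibrated at 25°C for 3 min, then heated to 95°C in 0.1°C steps with fluorescence read at each step. Tm of protein-ligand complex compared with native protein Tm.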

[5] = Cytotoxicity against mouse RAW264.7 cells at 50 uM after 48 hrs by MTT assay; type: cell-based; conditions: read-out: INH
In short: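 RAW 264.7 cells grown in RPMI with 10% FBS plus penicillin/streptomycin to 80-90% confluency, seeded ~5,000 cells/well on poly-L-lysine plates, 24 h at 37°C, 5% CO₂. Compounds at 50 µM for 48 h; MTT (0.5 mg/ml) added for 3 h at 37°C; formazan read at 595 nm.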

SMILES	IC50 [1]	MIC [2]	FC [3]	IC50 ([1]; read-out: IC50)	ΔTm [4]	cytotoxicity at 48 h, 50 µM [5]
CO[C@H]1/C=C/O[C@@]2(C)Oc3c(C)c(O)c4c(O)c(c(/C=N/N5CCN(C)CC5)c(O)c4c3C2=O)NC(=O)/C(C)=C\C=C\[C@H](C)[C@H](O)[C@@H](C)[C@@H](O)[C@@H](C)[C@H](OC(C)=O)[C@@H]1C [RIFAMPIN]	Not Active	0.15 µM (≈ 0.123 µg/mL)	2	–	–	–
CC(C)(C)OC(=O)N1CCc2c(sc(NC(=O)c3ccc(Cl)cc3)c2C(N)=O)C1	–	1.79 µM (≈ 0.78 µg/mL)	–	580 nM	1.8 °C	37.3%
NC(=O)c1c(NC(=O)c2ccc(Cl)cc2)sc2c1CCN(Cc1ccccc1)C2	–	3.67 µM (≈ 1.56 µg/mL)	2	1140 nM	–	11.1%
NC(=O)c1c(NC(=O)c2ccc(Oc3ccccc3)cc2)sc2c1CCN(C(=O)c1ccccc1)C2	–	3.47 µM (≈ 1.73 µg/mL)	2	1110 nM	–	4.71%
Cc1cccc(N2C(=N)S/C(=C\c3ccc(OCc4ccccc4)cc3)C2=O)n1	–	1.94 µM (≈ 0.779 µg/mL)	–	9440 nM	–	25.1%
N=C1S/C(=C\c2ccc(OCc3ccccc3)cc2)C(=O)N1c1ccccc1	–	16.2 µM (≈ 6.26 µg/mL)	–	2270 nM	–	37.9%
CN1CCc2c(sc(NC(=O)c3ccc(Oc4ccccc4)cc3)c2C(N)=O)C1	–	1.85 µM (≈ 0.754 µg/mL)	2	730 nM	–	58.9%
N=C1S/C(=C\c2ccc(OCc3ccccc3)cc2)C(=O)N1c1ccc(F)cc1	–	7.72 µM (≈ 3.12 µg/mL)	2	8550 nM	–	10.5%
N=C1S/C(=C\c2ccc(OCc3ccccc3)cc2)C(=O)N1c1ccc(Cl)cc1	–	7.42 µM (≈ 3.12 µg/mL)	–	7010 nM	–	16.4%
N=C1S/C(=C\c2ccc(OCc3ccccc3)cc2)C(=O)N1c1ccccc1[N+](=O)[O-]	–	58 µM (≈ 25 µg/mL)	2	15000 nM	–	24.4%
N=C1S/C(=C\c2ccc(OCc3ccccc3)cc2)C(=O)N1c1ncc([N+](=O)[O-])s1	–	–	–	6770 nM	–	–
NC(=O)c1c(NC(=O)c2ccc(Oc3ccccc3)cc2)sc2c1CCN(Cc1ccccc1)C2	–	3.58 µM (≈ 1.73 µg/mL)	2	780 nM	–	23.6%
NC(=O)c1c(NC(=O)c2ccc(OCc3ccccc3)cc2)sc2c1CCN(C(=O)c1ccccc1)C2	–	12.9 µM (≈ 6.62 µg/mL)	2	800 nM	–	13.7%
N=C1S/C(=C\c2ccc(OCc3ccccc3)cc2)C(=O)N1c1ccc([N+](=O)[O-])cc1	–	7.23 µM (≈ 3.12 µg/mL)	–	6160 nM	–	17.3%
Cc1ccc(C)c(N2C(=N)S/C(=C\c3ccc(OCc4ccccc4)cc3)C2=O)c1	–	15.1 µM (≈ 6.26 µg/mL)	2	1340 nM	4.6 °C	45.8%
CC(=O)N1CCc2c(sc(NC(=O)c3ccc(OCc4ccccc4)cc3)c2C(N)=O)C1	–	1.56 µM (≈ 0.701 µg/mL)	2	630 nM	–	11.6%
N#C/C(=C\c1cccs1)c1nc2cc([N+](=O)[O-])ccc2[nH]1	–	–	–	21300 nM	–	–
CC[C@@H](CO)NCCN[C@@H](CC)CO [ETHAMBUTOL]	Not Active	7.64 µM (≈ 1.56 µg/mL)	–	–	–	–
N=C1S/C(=C\c2ccc(OCc3ccccc3)cc2)C(=O)N1c1cccc([N+](=O)[O-])c1	–	14.5 µM (≈ 6.26 µg/mL)	–	5560 nM	–	52.9%
CC(=O)N1CCc2c(sc(NC(=O)c3ccc(Cl)cc3)c2C(N)=O)C1	–	4.13 µM (≈ 1.56 µg/mL)	–	640 nM	1.7 °C	38.4%

SMILES	IC50 [1]	MIC [2]	FC [3]	IC50 ([1]; read-out: IC50)	ΔTm [4]	cytotoxicity at 48 h, 50 µM [5]
N=C1S/C(=C\c2ccc(OCc3ccccc3)cc2)C(=O)N1c1ccc(Cl)cc1Cl	–	13.8 µM (≈ 6.27 µg/mL)	2	3490 nM	–	13.8%
COc1ccc(NC(=O)N2CCc3c(sc(NC(=O)c4ccc([N+](=O)[O-])s4)c3C(N)=O)C2)cc1	–	–	–	8170 nM	–	–
CC(=O)N1CCc2c(sc(NC(=O)c3ccc(Oc4ccccc4)cc3)c2C(N)=O)C1	–	6.11 µM (≈ 2.66 µg/mL)	–	660 nM	–	32.9%
CN1CCc2c(sc(NC(=O)c3ccc(OCc4ccccc4)cc3)c2C(N)=O)C1	–	15.3 µM (≈ 6.47 µg/mL)	2	1220 nM	–	37.6%
COc1c(N2C[C@@H]3CCCN[C@@H]3C2)c(F)cc2c(=O)c(C(=O)O)cn(C3CC3)c12 [MOXIFLOXACIN]	Not Active	1.24 µM (≈ 0.498 µg/mL)	2.5	–	–	–
CC(C)(C)OC(=O)N1CCc2c(sc(NC(=O)c3ccc(OCc4ccccc4)cc3)c2C(N)=O)C1	–	1.53 µM (≈ 0.777 µg/mL)	2	640 nM	–	52.1%
Cc1cccc(C)c1N1C(=N)S/C(=C\c2ccc(OCc3ccccc3)cc2)C1=O	–	60.4 µM (≈ 25 µg/mL)	2	1740 nM	1.4 °C	38.7%
Cc1ccc(N2C(=N)S/C(=C\c3ccc(OCc4ccccc4)cc3)C2=O)c(C)c1	–	1.88 µM (≈ 0.779 µg/mL)	–	6080 nM	–	36.8%
NC(=O)c1c(NC(=O)c2ccc(OCc3ccccc3)cc2)sc2c1CCN(Cc1ccccc1)C2	–	12.6 µM (≈ 6.26 µg/mL)	2	810 nM	–	24%
N=C1S/C(=C\c2ccc(OCc3ccccc3)cc2)C(=O)N1c1ccc(Br)cc1	–	3.35 µM (≈ 1.56 µg/mL)	–	22300 nM	–	7.83%
NNC(=O)c1ccncc1 [ISONIAZID]	Not Active	0.72 µM (≈ 0.0987 µg/mL)	1.2	–	–	–
CC(C)(C)OC(=O)N1CCc2c(sc(NC(=O)c3ccc(Oc4ccccc4)cc3)c2C(N)=O)C1	–	6.33 µM (≈ 3.12 µg/mL)	2	1120 nM	–	26.9%
CN1CCc2c(sc(NC(=O)c3ccc(Cl)cc3)c2C(N)=O)C1	–	8.95 µM (≈ 3.13 µg/mL)	2	670 nM	–	38.5%
N=C1S/C(=C\c2ccc(OCc3ccccc3)cc2)C(=O)N1c1ccccn1	–	8.06 µM (≈ 3.12 µg/mL)	2	2120 nM	–	37.2%
CCc1nc(Nc2ccccc2)c2c3c(sc2n1)CCCC3	–	–	–	15100 nM	–	–
NC(=O)c1c(NC(=O)c2ccc(Cl)cc2)sc2c1CCN(C(=O)c1ccccc1)C2	–	28.5 µM (≈ 12.5 µg/mL)	2	1500 nM	–	42.5%
Cc1c(Cl)cccc1N1C(=N)S/C(=C\c2ccc(OCc3ccccc3)cc2)C1=O	–	14.4 µM (≈ 6.26 µg/mL)	–	13000 nM	–	59.7%
CC(=O)N1CCc2c(sc(NC(=O)C3CC3)c2C(N)=O)C1	–	–	–	20100 nM	–	–
N=C1S/C(=C\c2ccc(OCc3ccccc3)cc2)C(=O)N1c1ncccn1	–	4.02 µM (≈ 1.56 µg/mL)	–	7520 nM	–	26.6%
